Assay results as given in ChEMBL document CHEMBL3352416, “Discovery of carbohybrid-based 2-aminopyrimidine analogues as a new class of rapid-acting antimalarial agents using image-based cytological profiling assay” (J Med Chem, 2014).
Active and inactive are the calls of the source. No cut-off for these calls is given here.

Columns and labels:
[1] = Cytotoxicity against human HepG2 cells after 48 hrs by resazurin based assay; assay type: cell-based
In short: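 Cells grown in DMEM with 10% FBS and 1% antibiotic-antimycotic at 37 °C, 5% CO2. Viability read by resazurin reduction. CC50 derived; amphotericin B used as positive cytotoxicity control.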

Plasmodium falciparum [2] = assay: Antimalarial activity against tightly synchronized Plasmodium falciparum K1 assessed as parasite stage accumulation index at schizonts stages at 10 uM treated at 18 hrs post-invasion for continuous duration of 36 hrs by automated image mining based cytological profiling assay; assay type: functional
In short: (§1)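 Tightly synchronized cultures exposed to 10 µM final from 6 hpi (early ring), 18 hpi (late ring) or 30 hpi (mid-trophozoite) for a continuous 36 h. Erythrocytes stained with WGA-AlexaFluor 488, parasite nuclei with DAPI, functional mitochondria with Mitotracker Red CMXRos. Stages (early rings, late rings, trophozoites, schizonts) classified by nuclear spot number and size. Viable parasitaemia and stage accumulation index obtained by automated image analysis.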

Plasmodium falciparum [3] = assay: Antimalarial activity against tightly synchronized Plasmodium falciparum K1 assessed as parasite stage accumulation index at trophozoites stages at 10 uM treated at 30 hrs post-invasion for continuous duration of 36 hrs by automated image mining based cytological profiling assay; assay type: functional; in short: as §1
Plasmodium falciparum [4] = assay: Antimalarial activity against tightly synchronized Plasmodium falciparum K1 assessed as parasite stage accumulation index at schizonts stages at 10 uM treated at 30 hrs post-invasion for continuous duration of 36 hrs by automated image mining based cytological profiling assay; assay type: functional; in short: as §1
Plasmodium falciparum [5] = assay: Antimalarial activity against Plasmodium falciparum K1 assessed as reduction in parasite stage accumulation index at 10 uM treated at 42 hrs post-invasion for 24 hrs by automated image mining based cytological profiling assay; assay type: functional, organism-based
In short: (§2)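 Tightly synchronized cultures exposed from the 42 hpi mid-schizont point for 24 h to 10 µM final. Host cells stained with wheat germ agglutinin-AlexaFluor 488, parasite nuclei with DAPI and live-parasite mitochondria with Mitotracker Red CMXRos. Infected and viable parasitaemia and stage proportions quantified by automated image mining. Stage accumulation indices and parasitaemia reduction index derived.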

Plasmodium falciparum [6] = assay: Antimalarial activity against Plasmodium falciparum HB3 assessed as reduction in parasite stage accumulation index at 10 uM treated at 42 hrs post-invasion for 24 hrs by automated image mining based cytological profiling assay; assay type: functional; in short: as §2
Plasmodium falciparum [7] = assay: Antimalarial activity against Plasmodium falciparum W2 assessed as reduction in parasite stage accumulation index at 10 uM treated at 42 hrs post-invasion for 24 hrs by automated image mining based cytological profiling assay; assay type: functional, organism-based; in short: as §2
Plasmodium falciparum [8] = assay: Antimalarial activity against Plasmodium falciparum K1 assessed as increase in schizonts parasite stage accumulation index at 10 uM treated at 42 hrs post-invasion for 24 hrs by automated image mining based cytological profiling assay; assay type: functional, organism-based; in short: as §2
Plasmodium falciparum [9] = assay: Antimalarial activity against Plasmodium falciparum HB3 assessed as increase in schizonts parasite stage accumulation index at 10 uM treated at 42 hrs post-invasion for 24 hrs by automated image mining based cytological profiling assay; assay type: functional; in short: as §2
Plasmodium falciparum [10] = assay: Antimalarial activity against Plasmodium falciparum W2 assessed as increase in schizonts parasite stage accumulation index at 10 uM treated at 42 hrs post-invasion for 24 hrs by automated image mining based cytological profiling assay; assay type: functional, organism-based; in short: as §2
Plasmodium falciparum [11] = assay: Antimalarial activity against tightly synchronized Plasmodium falciparum HB3 assessed as parasite stage accumulation index at early ring stages at 10 uM treated at 6 hrs post-invasion for continuous duration of 36 hrs by automated image mining based cytological profiling assay; assay type: functional
Plasmodium falciparum [12] = assay: Antimalarial activity against tightly synchronized Plasmodium falciparum HB3 assessed as parasite stage accumulation index at late ring stages at 10 uM treated at 6 hrs post-invasion for continuous duration of 36 hrs by automated image mining based cytological profiling assay; assay type: functional; in short: as §1
Plasmodium falciparum [13] = assay: Antimalarial activity against tightly synchronized Plasmodium falciparum HB3 assessed as parasite stage accumulation index at trophozoites stages at 10 uM treated at 6 hrs post-invasion for continuous duration of 36 hrs by automated image mining based cytological profiling assay; assay type: functional; in short: as §1
Plasmodium falciparum [14] = assay: Antimalarial activity against tightly synchronized Plasmodium falciparum HB3 assessed as parasite stage accumulation index at schizonts stages at 10 uM treated at 6 hrs post-invasion for continuous duration of 36 hrs by automated image mining based cytological profiling assay; assay type: functional; in short: as §1
Plasmodium falciparum [15] = assay: Antimalarial activity against tightly synchronized Plasmodium falciparum HB3 assessed as parasite stage accumulation index at late ring stages at 10 uM treated at 18 hrs post-invasion for continuous duration of 36 hrs by automated image mining based cytological profiling assay; assay type: functional; in short: as §1
Plasmodium falciparum [16] = assay: Antimalarial activity against tightly synchronized Plasmodium falciparum HB3 assessed as parasite stage accumulation index at trophozoites stages at 10 uM treated at 18 hrs post-invasion for continuous duration of 36 hrs by automated image mining based cytological profiling assay; assay type: functional; in short: as §1
Plasmodium falciparum [17] = assay: Antimalarial activity against tightly synchronized Plasmodium falciparum HB3 assessed as parasite stage accumulation index at schizonts stages at 10 uM treated at 18 hrs post-invasion for continuous duration of 36 hrs by automated image mining based cytological profiling assay; assay type: functional; in short: as §1
Plasmodium falciparum [18] = assay: Antimalarial activity against tightly synchronized Plasmodium falciparum HB3 assessed as parasite stage accumulation index at trophozoites stages at 10 uM treated at 30 hrs post-invasion for continuous duration of 36 hrs by automated image mining based cytological profiling assay; assay type: functional
Plasmodium falciparum [19] = assay: Antimalarial activity against tightly synchronized Plasmodium falciparum HB3 assessed as parasite stage accumulation index at schizonts stages at 10 uM treated at 30 hrs post-invasion for continuous duration of 36 hrs by automated image mining based cytological profiling assay; assay type: functional
Plasmodium falciparum [20] = assay: Antimalarial activity against tightly synchronized Plasmodium falciparum W2 assessed as parasite stage accumulation index at early ring stages at 10 uM treated at 6 hrs post-invasion for continuous duration of 36 hrs by automated image mining based cytological profiling assay; assay type: functional; in short: as §1
Plasmodium falciparum [21] = assay: Antimalarial activity against tightly synchronized Plasmodium falciparum W2 assessed as parasite stage accumulation index at late ring stages at 10 uM treated at 6 hrs post-invasion for continuous duration of 36 hrs by automated image mining based cytological profiling assay; assay type: functional
Plasmodium falciparum [22] = assay: Antimalarial activity against tightly synchronized Plasmodium falciparum W2 assessed as parasite stage accumulation index at trophozoites stages at 10 uM treated at 6 hrs post-invasion for continuous duration of 36 hrs by automated image mining based cytological profiling assay; assay type: functional
Plasmodium falciparum [23] = assay: Antimalarial activity against tightly synchronized Plasmodium falciparum W2 assessed as parasite stage accumulation index at schizonts stages at 10 uM treated at 6 hrs post-invasion for continuous duration of 36 hrs by automated image mining based cytological profiling assay; assay type: functional; in short: as §1
Plasmodium falciparum [24] = assay: Antimalarial activity against tightly synchronized Plasmodium falciparum W2 assessed as parasite stage accumulation index at late ring stages at 10 uM treated at 18 hrs post-invasion for continuous duration of 36 hrs by automated image mining based cytological profiling assay; assay type: functional; in short: as §1
Plasmodium falciparum [25] = assay: Antimalarial activity against tightly synchronized Plasmodium falciparum W2 assessed as parasite stage accumulation index at trophozoites stages at 10 uM treated at 18 hrs post-invasion for continuous duration of 36 hrs by automated image mining based cytological profiling assay; assay type: functional
Plasmodium falciparum [26] = assay: Antimalarial activity against tightly synchronized Plasmodium falciparum W2 assessed as parasite stage accumulation index at schizonts stages at 10 uM treated at 18 hrs post-invasion for continuous duration of 36 hrs by automated image mining based cytological profiling assay; assay type: functional
Plasmodium falciparum [27] = assay: Antimalarial activity against tightly synchronized Plasmodium falciparum W2 assessed as parasite stage accumulation index at trophozoites stages at 10 uM treated at 30 hrs post-invasion for continuous duration of 36 hrs by automated image mining based cytological profiling assay; assay type: functional; in short: as §1
Plasmodium falciparum [28] = assay: Antimalarial activity against tightly synchronized Plasmodium falciparum W2 assessed as parasite stage accumulation index at schizonts stages at 10 uM treated at 30 hrs post-invasion for continuous duration of 36 hrs by automated image mining based cytological profiling assay; assay type: functional
Plasmodium falciparum [29] = assay: Antimalarial activity against tightly synchronized Plasmodium falciparum K1 assessed as parasite stage accumulation index at early ring stages at 10 uM treated at 6 hrs post-invasion for continuous duration of 36 hrs by automated image mining based cytological profiling assay; assay type: functional; in short: as §1
Plasmodium falciparum [30] = assay: Antimalarial activity against tightly synchronized Plasmodium falciparum K1 assessed as parasite stage accumulation index at late ring stages at 10 uM treated at 6 hrs post-invasion for continuous duration of 36 hrs by automated image mining based cytological profiling assay; assay type: functional
Plasmodium falciparum [31] = assay: Antimalarial activity against tightly synchronized Plasmodium falciparum K1 assessed as parasite stage accumulation index at trophozoites stages at 10 uM treated at 6 hrs post-invasion for continuous duration of 36 hrs by automated image mining based cytological profiling assay; assay type: functional
Plasmodium falciparum [32] = assay: Antimalarial activity against tightly synchronized Plasmodium falciparum K1 assessed as parasite stage accumulation index at schizonts stages at 10 uM treated at 6 hrs post-invasion for continuous duration of 36 hrs by automated image mining based cytological profiling assay; assay type: functional; in short: as §1
Plasmodium falciparum [33] = assay: Antimalarial activity against tightly synchronized Plasmodium falciparum K1 assessed as parasite stage accumulation index at late ring stages at 10 uM treated at 18 hrs post-invasion for continuous duration of 36 hrs by automated image mining based cytological profiling assay; assay type: functional; in short: as §1
Plasmodium falciparum [34] = assay: Antimalarial activity against tightly synchronized Plasmodium falciparum K1 assessed as parasite stage accumulation index at trophozoites stages at 10 uM treated at 18 hrs post-invasion for continuous duration of 36 hrs by automated image mining based cytological profiling assay; assay type: functional; in short: as §1
Plasmodium falciparum [35] = assay: Antimalarial activity against Plasmodium falciparum K1 assessed as reduction in culture parasitaemia level at 10 uM treated at 42 hrs post-invasion for 24 hrs by automated image mining based cytological profiling assay; assay type: functional, organism-based; in short: as §2
Plasmodium falciparum [36] = assay: Antimalarial activity against Plasmodium falciparum HB3 assessed as reduction in culture parasitaemia level at 10 uM treated at 42 hrs post-invasion for 24 hrs by automated image mining based cytological profiling assay; assay type: functional; in short: as §2
Plasmodium falciparum [37] = assay: Antimalarial activity against Plasmodium falciparum W2 assessed as reduction in culture parasitaemia level at 10 uM treated at 42 hrs post-invasion for 24 hrs by automated image mining based cytological profiling assay; assay type: functional, organism-based; in short: as §2

| SMILES | Activity (Plasmodium falciparum [2]) | Activity (Plasmodium falciparum [3]) | Activity (Plasmodium falciparum [4]) | inhibition (Plasmodium falciparum [5]) | inhibition (Plasmodium falciparum [6]) | inhibition (Plasmodium falciparum [7]) | inhibition (Plasmodium falciparum [8]) | inhibition (Plasmodium falciparum [9]) | inhibition (Plasmodium falciparum [10]) | Activity (Plasmodium falciparum [11]) | Activity (Plasmodium falciparum [12]) | Activity (Plasmodium falciparum [13]) | Activity (Plasmodium falciparum [14]) | Activity (Plasmodium falciparum [15]) | Activity (Plasmodium falciparum [16]) | Activity (Plasmodium falciparum [17]) | Activity (Plasmodium falciparum [18]) | Activity (Plasmodium falciparum [19]) | Activity (Plasmodium falciparum [20]) | Activity (Plasmodium falciparum [21]) | other results |
| --- | --- | --- | --- | --- | --- | --- | --- | --- | --- | --- | --- | --- | --- | --- | --- | --- | --- | --- | --- | --- | --- |
| C[C@@H]1[C@H](O)[C@@H](C)/C=C/C=C/C=C/C=C/C=C/C=C/C=C/[C@H](O[C@@H]2O[C@H](C)[C@@H](O)[C@H](N)[C@@H]2O)C[C@@H]2O[C@](O)(C[C@@H](O)C[C@@H](O)[C@H](O)CC[C@@H](O)C[C@@H](O)CC(=O)O[C@H]1C)C[C@H](O)[C@H]2C(=O)O [AMPHOTERICIN B] |  |  |  |  |  |  |  |  |  |  |  |  |  |  |  |  |  |  |  |  | CC50 at 48 h [1]: 40 µM |
| CC(C)C[C@H](NC(=O)[C@H]1O[C@@H]1C(=O)O)C(=O)NCCCCN=C(N)N [E-64] | 2.11 | 0.5 | 2.07 | Active | Active | Active | Active | Active | Active | 3.15 | 1.15 | 1.32 | 0.45 | 0.8 | 1.33 | 2.05 | 1.06 | 3.85 | 1.78 | 0.91 | Activity (Plasmodium falciparum [22]): 1.4; Activity (Plasmodium falciparum [23]): 1.2; Activity (Plasmodium falciparum [24]): 0.76; Activity (Plasmodium falciparum [25]): 1.22; Activity (Plasmodium falciparum [26]): 2.1; Activity (Plasmodium falciparum [27]): 1.44; Activity (Plasmodium falciparum [28]): 3; Activity (Plasmodium falciparum [29]): 1.69; Activity (Plasmodium falciparum [30]): 0.67; Activity (Plasmodium falciparum [31]): 1.25; Activity (Plasmodium falciparum [32]): 0.55; Activity (Plasmodium falciparum [33]): 0.39; Activity (Plasmodium falciparum [34]): 1.45 |
| CC(=O)N[C@@H]1[C@@H](O)[C@H](O)[C@@H](CO)O[C@H]1O [N-ACETYLGLUCOSAMINE] | 0.64 | 0.96 | 1.04 | Active | Active | Active | inactive | inactive | inactive | 1.4 | 2.14 | 0.78 | 0.29 | 1 | 1.06 | 0.51 | 0.87 | 0.7 | 1.52 | 0.88 | inhibition (Plasmodium falciparum [35]): Active; inhibition (Plasmodium falciparum [36]): Active; inhibition (Plasmodium falciparum [37]): Active; Activity (Plasmodium falciparum [22]): 0.92; Activity (Plasmodium falciparum [23]): 0.54; Activity (Plasmodium falciparum [24]): 0.83; Activity (Plasmodium falciparum [25]): 1.12; Activity (Plasmodium falciparum [26]): 1.08; Activity (Plasmodium falciparum [27]): 0.34; Activity (Plasmodium falciparum [28]): 1.4; Activity (Plasmodium falciparum [29]): 1.33; Activity (Plasmodium falciparum [30]): 1.32; Activity (Plasmodium falciparum [31]): 0.8; Activity (Plasmodium falciparum [32]): 0.66; Activity (Plasmodium falciparum [33]): 0.86; Activity (Plasmodium falciparum [34]): 1.18 |
